Laboratory results: article PMC8992012 (Bioorganic & medicinal chemistry, 2021)

Each molecule was assayed on NF-κB (assay: NF-κB activation using THP1-Blue NF-κB cells). Conditions: Homo sapiens, 20 h, read-out: NF-κB SEAP Compound alone % Activation.
Format: cell-based, human
Outline: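 THP1-Blue NF-κB cells carry a stably integrated NF-κB-inducible SEAP. They were plated at 10^5 cells/well in RPMI with 10% FBS, penicillin, streptomycin and Normocin, then treated for 20 h with 5 μM test compound (0.5% DMSO final), alone or with LPS at 10 ng/mL. Supernatant SEAP was read colorimetrically at 630 nm. Signals were two-point normalized: baseline (vehicle or LPS) 100%, reference hit 200%.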

| Structure (SMILES) | activation at 5 µM [%] |
| --- | --- |
| CCCc1csc(NC(=O)c2ccc(S(=O)(=O)N3CCCCC3)cc2)n1 [Compound 12i, 4-(piperidin-1-ylsulfonyl)-N-(4-propylthiazol-2-yl)benzamide] | 100 |
| Cc1cccc(-c2csc(NC(=O)c3ccc(S(=O)(=O)N4CCCCC4)cc3)n2)c1 [Compound 12c, 4-(piperidin-1-ylsulfonyl)-N-(4-(m-tolyl)thiazol-2-yl)benzamide] | 100 |
| Cc1csc(NC(=O)c2ccc(S(=O)(=O)N3CCCCC3)cc2)n1 [Compound 12g, N-(4-methylthiazol-2-yl)-4-(piperidin-1-ylsulfonyl)benzamide] | 100 |

Same assay, conditions: compound alone, 5 μM, 20h

| Structure (SMILES) | NF-κB activity (in words, SAR text to Table 1) |
| --- | --- |
| Cc1ccc(C)c(-c2csc(NC(=O)c3ccc(S(=O)(=O)N4CCCCC4)cc3Br)n2)c1 [Compound 42i, 2-bromo-N-(4-(2,5-dimethylphenyl)thiazol-2-yl)-4-(piperidin-1-ylsulfonyl)benzamide] | significantly dropped |
| CCCC#Cc1sc(NC(=O)c2ccc(S(=O)(=O)N3CCC(CCC)CC3)cc2)nc1-c1cc(C)ccc1Br [Compound 61, N-(4-(2-bromo-5-methylphenyl)-5-(pent-1-yn-1-yl)thiazol-2-yl)-4-((4-propylpiperidin-1-yl)sulfonyl)benzamide] | significant loss of activity |
| Cc1ccc(C)c(-c2csc(NC(=O)c3ccc(S(=O)(=O)N4CCNCC4)cc3)n2)c1 [Compound 54i, N-(4-(2,5-dimethylphenyl)thiazol-2-yl)-4-(piperazin-1-ylsulfonyl)benzamide] | inactive |
| CCOC1CCN(S(=O)(=O)c2ccc(C(=O)Nc3nc(-c4cc(C)ccc4C)cs3)cc2)CC1 [Compound 54g, N-(4-(2,5-dimethylphenyl)thiazol-2-yl)-4-((4-ethoxypiperidin-1-yl)sulfonyl)benzamide] | very potent |
| Cc1ccc(Br)cc1-c1csc(NC(=O)c2ccc(S(=O)(=O)N3CCCCC3)cc2)n1 [Compound 12e, N-(4-(5-bromo-2-methylphenyl)thiazol-2-yl)-4-(piperidin-1-ylsulfonyl)benzamide] | active |
| Cc1ccc2c(c1)-c1nc(NC(=O)c3ccc(S(=O)(=O)N4CCCCC4)cc3)sc1CC2 [Compound 12s, N-(8-methyl-4,5-dihydronaphtho[1,2-d]thiazol-2-yl)-4-(piperidin-1-ylsulfonyl)benzamide] | weakly active |
| Cc1ccc(C)c(-c2csc(NC(=O)c3ccc(S(=O)(=O)N4CCCCC4)c([N+](=O)[O-])c3)n2)c1 [Compound 42f, N-(4-(2,5-dimethylphenyl)thiazol-2-yl)-3-nitro-4-(piperidin-1-ylsulfonyl)benzamide] | decline in activity |
| CCCc1csc(NC(=O)c2ccc(S(=O)(=O)N3CCCCC3)cc2)n1 [Compound 12i, 4-(piperidin-1-ylsulfonyl)-N-(4-propylthiazol-2-yl)benzamide] | None of these molecules had any NF-κB activity |
| Cc1cccc(-c2csc(NC(=O)c3ccc(S(=O)(=O)N4CCCCC4)cc3)n2)c1 [Compound 12c, 4-(piperidin-1-ylsulfonyl)-N-(4-(m-tolyl)thiazol-2-yl)benzamide] | inactive |
| Cc1ccc(C)c(-c2csc(NC(=O)c3ccc(S(=O)(=O)N4CCCCC4)cc3Cl)n2)c1 [Compound 42h, 2-chloro-N-(4-(2,5-dimethylphenyl)thiazol-2-yl)-4-(piperidin-1-ylsulfonyl)benzamide] | significantly dropped |
| COc1cc(S(=O)(=O)N2CCCCC2)ccc1C(=O)Nc1nc(-c2cc(C)ccc2C)cs1 [Compound 42j, N-(4-(2,5-dimethylphenyl)thiazol-2-yl)-2-methoxy-4-(piperidin-1-ylsulfonyl)benzamide] | significantly dropped |
| Cc1ccc(C)c(-c2cccc(NC(=O)c3ccc(S(=O)(=O)N4CCCCC4)cc3)n2)c1 [Compound 18b, N-(6-(2,5-dimethylphenyl)pyridin-2-yl)-4-(piperidin-1-ylsulfonyl)benzamide] | none of these molecules that replaced the thiazole functionality was active |
| Cc1ccc(C)c(-c2nnc(NC(=O)c3ccc(S(=O)(=O)N4CCCCC4)cc3)s2)c1 [Compound 18f, N-(5-(2,5-dimethylphenyl)-1,3,4-thiadiazol-2-yl)-4-(piperidin-1-ylsulfonyl)benzamide] | none of these molecules that replaced the thiazole functionality was active |
| CCCN(CCC)S(=O)(=O)c1ccc(C(=O)Nc2nc(-c3cc(C)ccc3C)cs2)cc1 [Compound 54b, N-(4-(2,5-dimethylphenyl)thiazol-2-yl)-4-(N,N-dipropylsulfamoyl)benzamide] | active |
| Cc1ccc(C)c(-c2csc(NC(=O)c3ccc(S(=O)(=O)N4CCCCC4)nc3)n2)c1 [Compound 42b, N-(4-(2,5-dimethylphenyl)thiazol-2-yl)-6-(piperidin-1-ylsulfonyl)nicotinamide] | loss of activity |
| Cc1ccc(C)c(-c2ccc(NC(=O)c3ccc(S(=O)(=O)N4CCCCC4)cc3)cn2)c1 [Compound 18d, N-(6-(2,5-dimethylphenyl)pyridin-3-yl)-4-(piperidin-1-ylsulfonyl)benzamide] | none of these molecules that replaced the thiazole functionality was active |

| Structure (SMILES) | NF-κB activity (in words, SAR text to Table 1) |
| --- | --- |
| CCN(c1ccccc1)S(=O)(=O)c1ccc(C(=O)Nc2nc(-c3cc(C)ccc3C)cs2)cc1 [Compound 54d, N-(4-(2,5-dimethylphenyl)thiazol-2-yl)-4-(N-ethyl-N-phenylsulfamoyl)benzamide] | inactive |
| CCCCN(CCCC)S(=O)(=O)c1ccc(C(=O)Nc2nc(-c3cc(C)ccc3C)cs2)cc1 [Compound 54c, 4-(N,N-dibutylsulfamoyl)-N-(4-(2,5-dimethylphenyl)thiazol-2-yl)benzamide] | lost activity |
| CCCN(CC)S(=O)(=O)c1ccc(C(=O)Nc2nc(-c3cc(C)ccc3C)cs2)cc1 [Compound 54a, N-(4-(2,5-dimethylphenyl)thiazol-2-yl)-4-(N-ethyl-N-propylsulfamoyl)benzamide] | active |
| CCc1ccc(C)c(-c2csc(NC(=O)c3ccc(S(=O)(=O)N4CCCCC4)cc3)n2)c1 [Compound 12u, N-(4-(5-ethyl-2-methylphenyl)thiazol-2-yl)-4-(piperidin-1-ylsulfonyl)benzamide] | regained the NF-κB activity |
| CCSc1sc(NC(=O)c2ccc(S(=O)(=O)N3CCCCC3)cc2)nc1-c1cc(C)ccc1C [Compound 18k, N-(4-(2,5-dimethylphenyl)-5-(ethylthio)thiazol-2-yl)-4-(piperidin-1-ylsulfonyl)benzamide] | completely inactive |
| Cc1ccc(C)c(-c2csc(NC(=O)c3ccc(S(=O)(=O)C4CCCCC4)cc3)n2)c1 [Compound 45b, 4-(cyclohexylsulfonyl)-N-(4-(2,5-dimethylphenyl)thiazol-2-yl)benzamide] | none of these modifications at site E was tolerated |
| CCC#Cc1sc(NC(=O)c2ccc(S(=O)(=O)N3CCCCC3)cc2)nc1-c1cc(C)ccc1C [Compound 18p, N-(5-(but-1-yn-1-yl)-4-(2,5-dimethylphenyl)thiazol-2-yl)-4-(piperidin-1-ylsulfonyl)benzamide] | very potent |
| Cc1csc(NC(=O)c2ccc(S(=O)(=O)N3CCCCC3)cc2)n1 [Compound 12g, N-(4-methylthiazol-2-yl)-4-(piperidin-1-ylsulfonyl)benzamide] | None of these molecules had any NF-κB activity |
| Cc1ccc(C)c(-c2cnc(NC(=O)c3ccc(S(=O)(=O)N4CCCCC4)cc3)s2)c1 [Compound 18e, N-(5-(2,5-dimethylphenyl)thiazol-2-yl)-4-(piperidin-1-ylsulfonyl)benzamide] | none of these molecules that replaced the thiazole functionality was active |
| Cc1ccc(C)c(-c2csc(NS(=O)(=O)c3ccc(C(=O)N4CCCCC4)cc3)n2)c1 [Compound 51, N-(4-(2,5-dimethylphenyl)thiazol-2-yl)-4-(piperidine-1-carbonyl)benzenesulfonamide] | inactive |
| CCCC#Cc1sc(NC(=O)c2ccc(S(=O)(=O)N3CCCCC3)cc2)nc1-c1cc(C)ccc1Br [Compound 60, N-(4-(2-bromo-5-methylphenyl)-5-(pent-1-yn-1-yl)thiazol-2-yl)-4-(piperidin-1-ylsulfonyl)benzamide] | retained NF-κB activity |
| CCN(CC)c1sc(NC(=O)c2ccc(S(=O)(=O)N3CCCCC3)cc2)nc1-c1cc(C)ccc1C [Compound 18g, N-(5-(diethylamino)-4-(2,5-dimethylphenyl)thiazol-2-yl)-4-(piperidin-1-ylsulfonyl)benzamide] | completely inactive |
| Cc1ccc(C)c(-c2csc(NC(=O)c3ccc(S(=O)(=O)N4CCCCC4)c(Br)c3)n2)c1 [Compound 42e, 3-bromo-N-(4-(2,5-dimethylphenyl)thiazol-2-yl)-4-(piperidin-1-ylsulfonyl)benzamide] | retained NF-κB activity |
| Cc1ccc(C)c(-c2csc(N(C)C(=O)c3ccc(S(=O)(=O)N4CCCCC4)cc3)n2)c1 [Compound 34c, N-(4-(2,5-dimethylphenyl)thiazol-2-yl)-N-methyl-4-(piperidin-1-ylsulfonyl)benzamide] | inactive |
| Cc1ccc(C)c(-c2c[nH]c(NC(=O)c3ccc(S(=O)(=O)N4CCCCC4)cc3)n2)c1 [Compound 18a, N-(4-(2,5-dimethylphenyl)-1H-imidazol-2-yl)-4-(piperidin-1-ylsulfonyl)benzamide] | none of these molecules that replaced the thiazole functionality was active |

Same assay, conditions: in presence of LPS, compared to compound 1

| Structure (SMILES) | NF-κB induction in the presence of LPS (in words, Fig. 6) |
| --- | --- |
| Cc1ccc(N=[N+]=[N-])cc1-c1csc(NC(=O)c2ccc(S(=O)(=O)N3CCCCC3)cc2)n1 [Compound 63, N-(4-(5-azido-2-methylphenyl)thiazol-2-yl)-4-(piperidin-1-ylsulfonyl)benzamide] | retained activity |
| C#CC1CCN(S(=O)(=O)c2ccc(C(=O)Nc3nc(-c4cc(C)ccc4C)cs3)cc2)CC1 [Compound 68d, N-(4-(2,5-dimethylphenyl)thiazol-2-yl)-4-((4-ethynylpiperidin-1-yl)sulfonyl)benzamide] | modestly active |
